Results published in PubChem BioAssay.
Records with an inconclusive call do not appear.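 How the source made its calls, unless noted: active means growth inhibition above 25% in both replicates, a cutoff set 3 SD above the mean; inconclusive means above 25% in only one replicate; inactive means the rest.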

Assays:
[1] = S. cerevisiae growth inhibition in permissive medium (OD615), pilot counter-assay for S. cerevisiae lifespan shortening project, permissive growth control (AID 705); details: OD615, 24 h, at 10 µM, active compounds read high
Summary of the method: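 System: S. cerevisiae with engineered DeaD lifespan system / Measured by: absorbance (optical density) at 615 nm / Read-out: reduction in yeast growth (OD615) / Times: 4 h cell pre-growth, 24 h exposure at 30 °C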

[2] = S. cerevisiae growth inhibition in restrictive medium, OD615, pilot screen, restrictive growth control, yeast lifespan reduction project (AID 706;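 active means growth inhibition above a set limit, 3 SD over mean compound inhibition, in both replicates, cut at about 43% in these data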;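 further: modified DeaD lifespan yeast strain shifted to restrictive glucose medium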); details: OD615, 48 h, at 10 µM, active compounds read high
Summary of the method: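 System: Engineered S. cerevisiae DeaD strain | Buffer or medium: Glucose-based CSMM-D restrictive medium | Schedule: 4 h pre-incubation, 48 h exposure at 30 °C | Technique: Optical density at 615 nm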

[3] = doxorubicin toxicity protection in MRP-1 cells – H69AR cells, CellTiter-Glo, duplicate, MRP-1 activator project, pilot screen (AID 807;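 active means viability increase at or above a cutoff of the median across tested compounds plus 3 SD, cut at about 8.5% in these data, passing the limit was not always enough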;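 further: compound pretreatment 18-22 h then 72 h combined with doxorubicin; 0% = doxorubicin alone and 100% = vehicle without doxorubicin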); details: H69AR viability with doxorubicin, CellTiter-Glo luminescence; at 10 µM; active compounds read high
[4] = viability of HCT116 without oncogenic beta-catenin – human colon tumor cells, pilot screen (AID 823;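 active means cell viability at or below a set limit in both duplicate runs, the limit being the all-compound median minus 4 SD, cut at about 23% in these data, passing the limit was not always enough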;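 further: 0% = wells killed by 20 µM Hyamine and 100% = untreated DMSO cell wells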); details: HCT116 beta-catenin knockout viability, CellTiter-Glo, 60 h; at 10 µM; active compounds read low
[5] = RAM pathway blockade in budding yeast – dse1pr::URA3 reporter, 5-FOA selection, pilot screen (AID 869;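 active means inhibition over a set limit, the all-compound mean plus 3 SD, in both replicate runs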;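 further: 0% = DMSO wells with no growth and 100% = 10 µM 1-NA-PP1 with full growth; RAM network block rescues cells from 5-FOA so hits raise OD615 growth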); details: S. cerevisiae dse1pr::URA3 5-FOA growth, OD615, 2 d; at 10 µM; active compounds read high; strain carries analog-sensitive mutant Cbk1 kinase
[6] = RAM signaling pathway blockade in yeast – S. cerevisiae, Pdr1DBD-CYC8 efflux-inhibited sensitized strain, primary screen (AID 1298;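 active means RAM network inhibition above 8.4% in each of two replicates, 3 SD over the compound average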;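 further: 0% = DMSO untreated cells without growth and 100% = 10 µM 1-NA-PP1 full growth; higher means more yeast growth rescued from 5-FOA killing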); details: S. cerevisiae cbk1-as DSE1-URA3 strain, 5-FOA growth OD615, 2 d; at 50 µM; active compounds read high

CCOC(=O)C1=CSC2=NS(=O)(=O)CCN12
inactive: growth inhibition [1] 3.57% | growth inhibition [2] -2.12% | viability increase [3] -2.36% | viability [4] 97.7% | inhibition [5] 2.31% | RAM network inhibition [6] -0.32%

COc1ccc(CNC(=O)c2ccc(NC(=O)C3CCCO3)cc2)cc1 (stereo not given)
inactive: growth inhibition [1] -16.3% | growth inhibition [2] -0.99% | viability increase [3] 0.75% | viability [4] 98.6% | inhibition [5] 2.87% | RAM network inhibition [6] 8.83%

Cc1nn(CC(=O)Nc2cccnc2N2CCOCC2)c(=O)c2ccccc12
inactive: growth inhibition [1] -23.7% | growth inhibition [2] 1.05% | viability increase [3] -2.18% | viability [4] 95% | inhibition [5] 1.22% | RAM network inhibition [6] 1.71%

O=c1[nH]c2ccc(S(=O)(=O)N3CCN(c4ccccc4F)CC3)cc2s1
inactive: growth inhibition [1] -19.3% | growth inhibition [2] -7.76% | viability increase [3] -4.17% | viability [4] 93.3% | inhibition [5] 0.75% | RAM network inhibition [6] 4.21%

Cc1cc(C)c(C#N)c(=N)o1
inactive: growth inhibition [1] 23.3% | growth inhibition [2] 20.7% | viability increase [3] -3.83% | viability [4] 87.2% | inhibition [5] 1.2% | RAM network inhibition [6] 8.54%

CC1(C)Cc2c(sc3c2c(=N)n(Cc2ccco2)c(=O)n3Cc2ccc(F)cc2)CO1
inactive: growth inhibition [1] -14.4% | growth inhibition [2] -4.37% | viability increase [3] -6.4% | viability [4] 56.5% | inhibition [5] 1.44% | RAM network inhibition [6] 6.85%

CC(=O)c1cccc(NC(=O)N2CCCC2C(=O)Nc2c(C)cccc2C)c1 (stereo not given)
inactive: growth inhibition [1] -22.1% | growth inhibition [2] -1.14% | viability increase [3] -2.28% | viability [4] 94.1% | inhibition [5] 1.62% | RAM network inhibition [6] 3.69%

O=C(Nc1cccc(Cl)c1Cl)c1ccncc1
inactive: growth inhibition [1] -9.8% | growth inhibition [2] -0.975% | viability increase [3] -0.14% | viability [4] 103% | inhibition [5] 1.85% | RAM network inhibition [6] 4.88%

OCCN1CCN(c2ncnc3c2sc2nc(N4CCOCC4)c4c(c23)CCC4)CC1
inactive: growth inhibition [1] -16.4% | growth inhibition [2] -3.42% | viability increase [3] -7.68% | viability [4] 55.3% | inhibition [5] 1.13% | RAM network inhibition [6] 2.39%

CCOC(=O)C1CCCN(C(=O)CC(C)c2ccccc2)C1 (stereo not given)
inactive: growth inhibition [1] -14.4% | growth inhibition [2] -0.005% | viability increase [3] -1.25% | viability [4] 104% | inhibition [5] 1.57% | RAM network inhibition [6] 3.91%

O=C(Nc1nnc(-c2ccc3c(c2)CCCC3)o1)c1ccccc1Cl
inactive: growth inhibition [1] -7.88% | growth inhibition [2] 18.4% | viability increase [3] -4.31% | viability [4] 34.6% | inhibition [5] 2.51% | RAM network inhibition [6] 4.48%

CC(C)OCCCNC(=O)c1ccc(NC(=O)C2CCCO2)cc1 (stereo not given)
inactive: growth inhibition [1] -12.9% | growth inhibition [2] -8.97% | viability increase [3] -1.08% | viability [4] 99.9% | inhibition [5] 1.57% | RAM network inhibition [6] 1.15%

Cc1c(NC(=O)CCC2CCCCC2)c(=O)n(-c2ccccc2)n1C
inactive: growth inhibition [1] 5.74% | growth inhibition [2] 3.62% | viability increase [3] -0.39% | viability [4] 99.4% | inhibition [5] 0.965% | RAM network inhibition [6] 3.28%

COc1ccc(CNc2oc(COc3ccccc3)nc2C#N)cc1
inactive: growth inhibition [1] -9.65% | growth inhibition [2] -2.3% | viability increase [3] -2.11% | viability [4] 79% | inhibition [5] 4.33% | RAM network inhibition [6] 2.19%

COc1ccccc1N1CCN(C2=CC(=O)CCC2)CC1
inactive: growth inhibition [1] -17.3% | growth inhibition [2] -12.2% | viability increase [3] -1.22% | viability [4] 100% | inhibition [5] 0.81% | RAM network inhibition [6] 2.91%

O=C(CNC(=O)Cn1ccc2ccccc2c1=O)NCCCN1CCCCCC1
inactive: growth inhibition [1] -7.25% | growth inhibition [2] -1.09% | viability increase [3] -2.48% | viability [4] 91.2% | inhibition [5] -0.25% | RAM network inhibition [6] 4.42%

CCOc1cc(OCC)cc(C(=O)Nc2cccnc2)c1
inactive: growth inhibition [1] -12.6% | growth inhibition [2] -12.7% | viability increase [3] -1.99% | viability [4] 100% | inhibition [5] 1.77% | RAM network inhibition [6] 4.32%

CN(C(=O)c1ccc(NC(=O)c2cnccn2)cc1)C1CCCCC1
inactive: growth inhibition [1] 2.12% | growth inhibition [2] 7.4% | viability increase [3] -1.47% | viability [4] 99.9% | inhibition [5] 0.62% | RAM network inhibition [6] 6.39%

CC12COC3(C(=O)Nc4cccnc4)CC1CCC32C (stereo not given)
inactive: growth inhibition [1] -5.62% | growth inhibition [2] 1.04% | viability increase [3] -2.08% | viability [4] 109% | inhibition [5] 1.51% | RAM network inhibition [6] 2.55%

NC(=O)C1CCN(C(=O)CCCCCn2c(=O)[nH]c3ccsc3c2=O)CC1
inactive: growth inhibition [1] -14% | growth inhibition [2] -8.6% | viability increase [3] -3.22% | viability [4] 96.4% | inhibition [5] 0.97% | RAM network inhibition [6] 3.54%

CC(C)N(C(=O)C1CC(=O)OC12CCCCC2)C(C)C (stereo not given)
inactive: growth inhibition [1] 1.46% | growth inhibition [2] 3.32% | viability increase [3] -0.41% | viability [4] 99.1% | inhibition [5] 1.32% | RAM network inhibition [6] 0.1%

O=C(Nc1ccc(Br)cc1Cl)c1cnccn1
inactive: growth inhibition [1] 1.88% | growth inhibition [2] -0.415% | viability increase [3] -0.71% | viability [4] 84.1% | inhibition [5] 1.97% | RAM network inhibition [6] 2.32%

NC(=O)C1CCN(c2nc(C3CC3)nc3c2nnn3Cc2ccccc2Cl)CC1
inactive: growth inhibition [1] -11.9% | growth inhibition [2] -3.43% | viability increase [3] -6.11% | viability [4] 84.4% | inhibition [5] 3.41% | RAM network inhibition [6] 0.99%

CCOC(=O)C1(c2csc(N)n2)COC(=O)C1 (stereo not given)
inactive: growth inhibition [1] -11.9% | growth inhibition [2] 0.175% | viability increase [3] -0.78% | viability [4] 96.8% | inhibition [5] 2.44% | RAM network inhibition [6] 2.75%

Cc1ccc(C)c(NC(=O)CSc2nnc(-c3ccncc3)n2N)c1
inactive: growth inhibition [1] 5.02% | growth inhibition [2] -0.075% | viability increase [3] -4.65% | viability [4] 103% | inhibition [5] 0.06% | RAM network inhibition [6] -0.98%

OC(COCc1cccs1)CN1CCN(c2ccccn2)CC1 (stereo not given)
inactive: growth inhibition [1] -19.5% | growth inhibition [2] -7.78% | viability increase [3] -1.3% | viability [4] 101% | inhibition [5] 2.32% | RAM network inhibition [6] 4.89%

Cc1c(C(=O)Nc2ccncc2)sc2nc(-c3ccc(F)cc3)cn12
inactive: growth inhibition [1] -5.44% | growth inhibition [2] 11.7% | viability increase [3] -6.8% | viability [4] 42.3% | inhibition [5] 1.96% | RAM network inhibition [6] 8.43%

CSc1nc2c(c(=O)n1-c1ccccc1)SCC2
inactive: growth inhibition [1] -15.9% | growth inhibition [2] -8.25% | viability increase [3] -2.76% | viability [4] 98.3% | inhibition [5] 0.775% | RAM network inhibition [6] 0.21%

CCOc1ccc(NC(=O)CSc2nnc(-c3ccccc3)n2N)cc1
inactive: growth inhibition [1] -8.33% | growth inhibition [2] -0.575% | viability increase [3] -6.71% | viability [4] 93.8% | inhibition [5] 0.495% | RAM network inhibition [6] 2.18%

Cc1ccc2nc(NC3=NCN(Cc4ccco4)CN3)nc(C)c2c1
inactive: growth inhibition [1] -1.68% | growth inhibition [2] -0.67% | viability increase [3] -7.05% | viability [4] 27.2% | inhibition [5] -0.585% | RAM network inhibition [6] -1.94%

Cn1ccnc1SCC(=O)NC1CCCCC1
inactive: growth inhibition [1] -11.1% | growth inhibition [2] -7.09% | viability increase [3] -0.96% | viability [4] 100% | inhibition [5] 3.6% | RAM network inhibition [6] 1.87%

CCOc1ccc(NC(=O)C2CC(C)=C(C)CC2C(=O)O)cc1 (stereo not given)
inactive: growth inhibition [1] -13.3% | growth inhibition [2] 2.49% | viability increase [3] -1.85% | viability [4] 99.1% | inhibition [5] 1.79% | RAM network inhibition [6] 1.67%

CCOC(=O)N1CCN(C(=O)CCc2nc3sc4c(c3c(=O)[nH]2)CCCC4)CC1
inactive: growth inhibition [1] -13.4% | growth inhibition [2] 2.66% | viability increase [3] -2.68% | viability [4] 104% | inhibition [5] 2.59% | RAM network inhibition [6] 3.99%

COCC(=O)NC(C)c1nc2ccccc2[nH]1 (stereo not given)
inactive: growth inhibition [1] -27.6% | growth inhibition [2] -2.47% | viability increase [3] -1.7% | viability [4] 91.9% | inhibition [5] 0.975% | RAM network inhibition [6] 3.95%

CC1(C)Cc2c(sc3c2c(=N)n(Cc2ccco2)c(=O)n3CC(=O)Nc2cccc(Cl)c2)CO1
inactive: growth inhibition [1] -9.23% | growth inhibition [2] -8.69% | viability increase [3] -6.27% | viability [4] 75% | inhibition [5] 3.25% | RAM network inhibition [6] 5.15%

CCCn1c(CNC(=O)Cc2ccccc2)nc2ccccc21
inactive: growth inhibition [1] 4.79% | growth inhibition [2] 4.86% | viability increase [3] -0.37% | viability [4] 106% | inhibition [5] 2.26% | RAM network inhibition [6] 2.59%

c1nc(NCCN2CCOCC2)c2sc3nc(N4CCOCC4)c4c(c3c2n1)CCC4
inactive: growth inhibition [1] -7.6% | growth inhibition [2] 6.11% | viability increase [3] -6.1% | viability [4] 84.8% | inhibition [5] 2.26% | RAM network inhibition [6] 8.21%

Cc1cccc(NC(=O)Cn2cnc3c(cnn3-c3ccc(F)cc3)c2=O)c1C
inactive: growth inhibition [1] -1.04% | growth inhibition [2] -2.65% | viability increase [3] -8.31% | viability [4] 29.6% | inhibition [5] 0.735% | RAM network inhibition [6] 2.47%

Cc1nn(CCO)c(C)c1Oc1ccccc1O
inactive: growth inhibition [1] 6.79% | growth inhibition [2] 4.62% | viability increase [3] -1.47% | viability [4] 102% | inhibition [5] 1.96% | RAM network inhibition [6] 1.86%

c1coc(CNc2nc3sc4c(c3c3ncnn23)CCCC4)c1
inactive: growth inhibition [1] -19.5% | growth inhibition [2] 0.565% | viability increase [3] -2.99% | viability [4] 99.4% | inhibition [5] 2.65% | RAM network inhibition [6] 3.48%
